We go through 3 compounds from ChEMBL document CHEMBL3272071, “Chemistry and biological activities of N,N-dimethylaminoethyl acrylate, a choline acetyltransferase inhibitor” (J Med Chem, 1976).

Active and inactive are the calls of the source. No cut-off for these calls is given here.

The subject of data set [1] is Lithobates pipiens. The experiment in a line: Inhibition of choline acetyltransferase in frog sciatic nerve-gastrocnemius muscle assessed as blockade of electrically stimulated muscle contraction at 10^-3 M incubated for 3 hrs followed by compound washout. In kind it is tissue-based. The gist of the method: (§1)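 Rana pipiens sciatic nerve-gastrocnemius (20-25 g frogs) in frog Ringer, 25°C, 95% O2/5% CO2. Nerve stimulated at 7 V, 0.5 ms, 250 Hz for 0.1 s every 10 s. Isometric contractions recorded, with washout after 10^-3 M exposure. ED50 with 95% confidence limits by Litchfield-Wilcoxon, N=16.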

In a further data set the target is Cholinesterase (Homo sapiens, UniProt P06276). The experiment in a line: Stability of the compound assessed as butyrylcholine esterase (unknown origin)-mediated hydrolysis at 5 X 10^-3 M. In kind it is ADME. The following applies: 5000 µM. In outline: (§2)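 Enzymatic hydrolysis at 5 mM compound in barbital buffer at 25°C for 20 min, pH 7.3-7.6. AChE at 0.083 U/ml or BuChE at 0.017 U/ml. Ester cleavage followed as pH change calibrated against acrylic acid. Mean ± SEM of three experiments.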

Data set [2] can be described thus: Stability in D2O by NMR spectroscopy. Format: physicochemical. The gist of the method:
(§3)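 NMR spectra taken in D2O every 3 min for 1 hr. pH stayed at 9.0 (±0.5) throughout.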

For data set [3], the target named is T1, Choline O-acetyltransferase (Rattus norvegicus) (UniProt P32738).
T1 sequence (whole entry): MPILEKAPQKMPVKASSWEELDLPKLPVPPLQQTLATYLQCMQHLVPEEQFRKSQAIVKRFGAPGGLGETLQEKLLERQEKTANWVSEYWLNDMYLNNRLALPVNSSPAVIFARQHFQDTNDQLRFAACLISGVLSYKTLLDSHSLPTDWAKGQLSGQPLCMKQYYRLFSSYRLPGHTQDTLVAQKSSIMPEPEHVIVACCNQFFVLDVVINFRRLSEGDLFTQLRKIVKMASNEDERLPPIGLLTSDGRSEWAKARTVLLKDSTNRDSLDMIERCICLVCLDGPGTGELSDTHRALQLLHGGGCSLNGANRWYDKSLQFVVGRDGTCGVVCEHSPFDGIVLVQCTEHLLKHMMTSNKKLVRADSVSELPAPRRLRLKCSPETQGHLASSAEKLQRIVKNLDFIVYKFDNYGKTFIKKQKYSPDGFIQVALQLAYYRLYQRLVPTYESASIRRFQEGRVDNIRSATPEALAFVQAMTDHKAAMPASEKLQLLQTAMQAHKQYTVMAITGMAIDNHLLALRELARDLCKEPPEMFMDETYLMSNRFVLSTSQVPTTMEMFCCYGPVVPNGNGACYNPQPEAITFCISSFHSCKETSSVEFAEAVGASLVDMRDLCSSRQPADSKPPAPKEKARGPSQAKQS
The experiment in a line: Inhibition of Holtzman rat brain choline acetyltransferase using [1-14C-acetyl]-CoA as substrate at 1 mM treated with buffered solution at pH 7.4 for 3 to 60 mins prior to enzyme addition followed by 20 mins incubation prior to substrate addition […] by liquid scintillation counting analysis.

In data set [4] the target is T1, Choline O-acetyltransferase (Rattus norvegicus). In words: Uncompetitive inhibition of Holtzman rat brain choline acetyltransferase using acetyl-CoA as substrate at 0.2 mM incubated 20 mins prior to substrate addition measured after 30 mins by LB plot using liquid scintillation counting analysis.
Data set [5] in a line: Dissociation constant, pKa of the compound. Format: physicochemical.
Data set [6] is described as follows: Half life of the compound auto-hydrolysis at 5 X 10^-3 M at pH 7.4. The note with it: buffer. Format: physicochemical. In outline: (§4)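 Autohydrolysis run at 25°C for 20 min in barbital buffer (1.5 mM sodium barbital, 0.3 mM KH2PO4, 150 mM NaCl), pH adjusted to give 7.3-7.6. Compound at 5.0 mM final, no enzyme. pH change tracked against an acrylic acid titration standard curve. Mean ± SEM, three experiments.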

Data set [7] has as its target T1, Choline O-acetyltransferase (Rattus norvegicus). The experiment in a line: Inhibition of Holtzman rat brain choline acetyltransferase using [1-14C-acetyl]-CoA as substrate at 1 mM incubated in un-buffered water for 24 hrs by liquid scintillation counting analysis. The gist of the method: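 Hydration product made by keeping compound in unbuffered water for 24 hr, then run at 1.0 mM in the standard rat brain ChAc radioassay: 20 min preincubation at 37°C, 0.065 mM [1-14C-acetyl]-CoA, 30 min, ion-exchange then scintillation counting.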

Data set [8] is described as follows: Stability in D2O assessed every 4 mins for 1 hr by NMR spectroscopy. Format: physicochemical.
Data set [9] has as its target T2, Choline O-acetyltransferase (Rattus norvegicus, UniProt P32738).
T2 sequence (P32738 whole entry): T1 sequence (whole entry)
The experiment in a line: Inhibition of Holtzman rat brain choline acetyltransferase using [1-14C-acetyl]-CoA as substrate incubated 20 mins prior to substrate addition measured after 30 mins by liquid scintillation counting analysis. The following applies: read-out: I50. In outline:
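ChAc extracted from Holtzman rat brain acetone powder in ice-cold pH 7.0 phosphate medium (NaCl, EDTA, cysteine, BSA), 9000 g supernatant. Extract preincubated with inhibitor 20 min at 37°C in pH 7.0 phosphate buffer with 150 mM NaCl, 0.05 mM neostigmine, 50 mM choline. Then [1-14C-acetyl]-CoA at 0.065 mM final, 30 min at 37°C. Acetylated product by sequential anion/cation exchange and scintillation counting.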

Data set [10] can be described thus: Stability in aqueous medium by NMR spectroscopy. In kind it is physicochemical. The note with it: buffer. The gist of the method:
as §3

For a further data set, the species on record is Cavia porcellus. The experiment in a line: Inhibition of choline acetyltransferase in guinea pig ileum assessed as blockade of electrically stimulated muscle contraction after 3 hrs. In kind it is tissue-based. The gist of the method: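 Guinea pig ileum on coaxial electrode in Tyrode solution, 37°C, 95% O2/5% CO2. Transmural stimulation: monophasic square pulses, 40 V supramaximal, 10 Hz, 0.5 ms, 1 s every 10 s. Contraction blockade gave ED50 with 95% confidence limits by Litchfield-Wilcoxon, N=20.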

For data set [11], the target named is T1, Choline O-acetyltransferase (Rattus norvegicus). The experiment in a line: Reversible inhibition of Holtzman rat brain choline acetyltransferase using [1-14C-acetyl]-CoA as substrate at 5 X 10^-4 M incubated 20 mins prior to substrate addition measured after 30 mins by liquid scintillation counting analysis. In outline: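 Reversibility test at 5 × 10^-4 M inhibitor with enzyme varied from 10 to 30 mg acetone powder per ml. Rat brain extract preincubated 20 min at 37°C, then [14C]acetyl-CoA radioassay for 30 min with scintillation counting. Mean of three experiments ± SEM.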

A further data set addresses Acetylcholinesterase (Homo sapiens, UniProt P22303). The experiment in a line: Stability of the compound assessed as acetylcholinesterase (unknown origin)-mediated hydrolysis at 5 X 10^-3 M. In kind it is ADME. The note with it: 5000 µM. In outline: as §2
In data set [12] the target is T1, Choline O-acetyltransferase (Rattus norvegicus). In words: Uncompetitive inhibition of Holtzman rat brain choline acetyltransferase using choline as substrate at 1 mM incubated 20 mins prior to substrate addition measured after 30 mins by LB plot using liquid scintillation counting analysis.
A short description of data set [13]: Stability of the compound assessed as autohydrolysis at 5 X 10^-3 M at pH 7.4. Format: physicochemical. The note with it: buffer, pH 7.4, 5000 µM. In outline:
as §4

A short description of data set [14]: Stability in chloroform-d by NMR spectroscopy. In kind it is physicochemical.
In data set [15] the test system is Lithobates pipiens. The experiment in a line: Inhibition of choline acetyltransferase in frog sciatic nerve-gastrocnemius muscle assessed as blockade of electrically stimulated muscle contraction after 3 hrs. In kind it is tissue-based. In outline: as §1
A short description of data set [16]: Stability in Me2SO-d6 by NMR spectroscopy. In kind it is physicochemical.
The target of data set [17] is T2, Choline O-acetyltransferase. The experiment in a line: Inhibition of Holtzman rat brain choline acetyltransferase using [1-14C-acetyl]-CoA as substrate at 1 mM incubated 20 mins prior to substrate addition measured after 30 mins by liquid scintillation counting analysis. The note with it: read-out: I50.

Chain of Acetylcholinesterase (P22303 whole entry): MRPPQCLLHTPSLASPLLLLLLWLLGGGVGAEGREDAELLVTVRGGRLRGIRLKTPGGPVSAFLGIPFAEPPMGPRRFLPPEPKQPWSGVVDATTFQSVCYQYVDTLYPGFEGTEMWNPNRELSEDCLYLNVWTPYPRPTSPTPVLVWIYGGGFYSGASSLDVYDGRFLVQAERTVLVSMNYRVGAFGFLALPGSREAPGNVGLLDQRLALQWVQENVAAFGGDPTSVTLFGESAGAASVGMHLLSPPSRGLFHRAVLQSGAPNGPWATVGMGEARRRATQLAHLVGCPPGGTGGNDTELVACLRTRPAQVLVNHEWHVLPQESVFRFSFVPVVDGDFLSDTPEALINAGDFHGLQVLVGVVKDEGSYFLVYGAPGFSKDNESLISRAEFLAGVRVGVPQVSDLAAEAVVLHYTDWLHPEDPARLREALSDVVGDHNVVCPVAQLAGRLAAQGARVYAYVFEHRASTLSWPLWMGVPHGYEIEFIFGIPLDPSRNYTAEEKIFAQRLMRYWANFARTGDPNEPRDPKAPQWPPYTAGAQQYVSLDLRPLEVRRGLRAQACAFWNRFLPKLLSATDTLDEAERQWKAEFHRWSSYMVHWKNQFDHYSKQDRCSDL
Chain of Cholinesterase (P06276 whole entry): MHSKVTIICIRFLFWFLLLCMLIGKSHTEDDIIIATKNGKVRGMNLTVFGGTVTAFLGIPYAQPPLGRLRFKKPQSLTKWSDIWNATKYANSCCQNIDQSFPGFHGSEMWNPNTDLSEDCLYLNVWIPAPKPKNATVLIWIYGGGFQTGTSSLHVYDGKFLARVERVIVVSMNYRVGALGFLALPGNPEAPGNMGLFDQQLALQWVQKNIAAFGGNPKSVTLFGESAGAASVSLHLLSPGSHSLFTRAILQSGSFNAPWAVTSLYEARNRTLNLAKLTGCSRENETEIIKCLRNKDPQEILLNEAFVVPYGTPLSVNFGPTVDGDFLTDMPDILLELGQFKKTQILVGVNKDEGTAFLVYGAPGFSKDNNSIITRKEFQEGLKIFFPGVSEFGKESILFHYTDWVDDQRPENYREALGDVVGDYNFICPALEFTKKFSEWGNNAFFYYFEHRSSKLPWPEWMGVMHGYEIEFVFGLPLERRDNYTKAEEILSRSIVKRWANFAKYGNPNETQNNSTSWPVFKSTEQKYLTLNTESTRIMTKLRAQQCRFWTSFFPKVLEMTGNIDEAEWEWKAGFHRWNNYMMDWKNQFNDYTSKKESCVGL

For the compound `C=CC(=O)OCCN(C)C`, the inhibition entry (in the data set on Lithobates pipiens [1]; in data set [3]; in data set [4]; in [11]; in data set [12]) was “Active” each time. In addition, the values for the Drug degradation (at Cholinesterase; at Acetylcholinesterase; in [13]) were 0.06 ×10⁻⁸ mol/min, 0.07 ×10⁻⁸ mol/min and 1.75 ×10⁻⁸ mol/min, respectively. For the same compound, the Stability result in data set [2] is “Stable”; in [8] it was “Stable”; in data set [10], “Unstable”; in data set [14], “Stable”; in data set [16], “Stable”. Further, in data set [5], the pKa (in general, the negative logarithm of the acid dissociation constant) was 8.6. The half-life (in general, the time in which the quantity being followed falls by half) at 5000 µM in data set [6] is 24 h. For the same compound, the inhibition entry in data set [7] was “inactive”. Moreover, in data set [9], the IC50 was 502 µM. Besides, the ED50 was found to be 1.21 ×10⁻⁴ M in the data set listed under Cavia porcellus and 5.05 ×10⁻⁴ M with Lithobates pipiens [15].
Take `C=CC(=O)O` [ACRYLIC ACID]: the IC50 in data set [17] is below 200 µM.
On to `CC(=O)OCC[N+](C)(C)C` [ACETYLCHOLINE], for which the Drug degradation on Cholinesterase turned out to be 6.57 ×10⁻⁸ mol/min; on Acetylcholinesterase it was 1.46 ×10⁻⁸ mol/min; in [13] it was 1.75 ×10⁻⁸ mol/min.
